Here are results for 14 compounds from PubChem BioAssay.

The source made the active and inactive calls.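 Rule for the calls, unless noted: active = viability loss from added drug above about 55%, and viability with drug at most 40%, in both replicates (limit read from the data, passing the limit was not always enough); inconclusive = both conditions met in only one replicate; inactive = neither replicate meets both conditions.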

Assay [1] in a line: reducers of endogenous Her2 protein level, primary screen, SKBR3 breast tumor cells, AlphaScreen, ATP viability (AID 461;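 active = Her2 level under about 52% in both replicate screens, with viability over 70% of control, limit read from the data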;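 for Her2 level: lower value means less Her2 protein in the cells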;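 for viability: percent of carrier control wells set as 100% viability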). Particulars: 18-24 h, measured here: SKBR3 viability, ATP luminescence, at 10 µM. Background: Alpha assays give light when donor and acceptor beads are brought close together.
For assay [2], the target named is Receptor tyrosine-protein kinase erbB-2 (Homo sapiens) (UniProt P04626). The assay is described as above. The note with it: 18-24 h, at 10 µM, stronger effect = lower value.
A short description of assay [3]: SK-BR-3 cell growth inhibitors, pilot screen, 24 h, human (AID 572;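 active = viability at or below 10% of carrier control in both of two separate runs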;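 note: compound exposure lasted between 18 and 24 h rather than exactly 24 h; 100% = carrier-treated control wells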). The note with it: SK-BR-3 viability, CellTiter-Glo luminescence, at 10 µM, stronger effect = lower value. For orientation: ATP-based viability assays read luminescence as a measure of living cells.
Assay [4] can be described thus: HUVEC growth inhibition – cell-based, human, primary screen (AID 575;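 active = viability at or below 30% in both replicate assays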;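 note: 100% = median of untreated cell wells with 0.1% DMSO on each plate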). Particulars: HUVEC proliferation, CellTiter-Glo luminescence, 72 h; at 10 µM; stronger effect = lower value. The essentials:
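Timing: 72 h treatment at 37 °C; material: HUVEC primary cells; technique: CellTiter-Glo luminescence measuring cellular ATP; controls: vehicle and MePR control wells; measure: percent of median DMSO-control luminescence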

A short description of assay [5]: growth inhibitors of H69AR lung tumor, primary screen, human, duplicate replicates (AID 580;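 active = viability at or under a set limit in both replicates, limit being median viability minus 3 SD, cut at about 48% in these data, passing the limit was not always enough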;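 note: 100% = mean luminescence of untreated wells and 0% = no signal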). The note with it: H69AR lung tumor cells viability, ATP luminescence, 72 h; at 10 µM; stronger effect = lower value.
A short description of assay [6]: reversal of MRP1-mediated doxorubicin resistance, pilot screen, H69AR cells, doxorubicin co-treatment (AID 601). Particulars: CellTiter-Glo, 72 h, at 10 µM; for differential viability (reversal): stronger effect = higher value.
The nature of assay [7]: 384-well plate pilot, post-Golgi transport modulator project, inhibition of yeast transport mutant growth (AID 636; in the data active = inhibition above about 31%). Particulars: absorbance 615 nm, about 18 h, stronger effect = higher value.
Assay [8] is described as follows: growth suppression of yeast trafficking mutant, preliminary HTS, modulators of trafficking downstream of Golgi apparatus project, 1536-format plate, OD 615 nm (AID 637; in the data active = inhibition above about 30%). The note with it: yeast transport mutant growth, absorbance 615 nm, 18 h; stronger effect = higher value.
The mark [9] stands for this setting: H69AR cells + 2 uM doxorubicin, measured here: viability with 2 uM doxorubicin, stronger effect = lower value.
[10] abbreviates: H69AR cells, compound alone cytotoxicity.

Sequence of Receptor tyrosine-protein kinase erbB-2 (Homo sapiens) (P04626 whole entry, looked up): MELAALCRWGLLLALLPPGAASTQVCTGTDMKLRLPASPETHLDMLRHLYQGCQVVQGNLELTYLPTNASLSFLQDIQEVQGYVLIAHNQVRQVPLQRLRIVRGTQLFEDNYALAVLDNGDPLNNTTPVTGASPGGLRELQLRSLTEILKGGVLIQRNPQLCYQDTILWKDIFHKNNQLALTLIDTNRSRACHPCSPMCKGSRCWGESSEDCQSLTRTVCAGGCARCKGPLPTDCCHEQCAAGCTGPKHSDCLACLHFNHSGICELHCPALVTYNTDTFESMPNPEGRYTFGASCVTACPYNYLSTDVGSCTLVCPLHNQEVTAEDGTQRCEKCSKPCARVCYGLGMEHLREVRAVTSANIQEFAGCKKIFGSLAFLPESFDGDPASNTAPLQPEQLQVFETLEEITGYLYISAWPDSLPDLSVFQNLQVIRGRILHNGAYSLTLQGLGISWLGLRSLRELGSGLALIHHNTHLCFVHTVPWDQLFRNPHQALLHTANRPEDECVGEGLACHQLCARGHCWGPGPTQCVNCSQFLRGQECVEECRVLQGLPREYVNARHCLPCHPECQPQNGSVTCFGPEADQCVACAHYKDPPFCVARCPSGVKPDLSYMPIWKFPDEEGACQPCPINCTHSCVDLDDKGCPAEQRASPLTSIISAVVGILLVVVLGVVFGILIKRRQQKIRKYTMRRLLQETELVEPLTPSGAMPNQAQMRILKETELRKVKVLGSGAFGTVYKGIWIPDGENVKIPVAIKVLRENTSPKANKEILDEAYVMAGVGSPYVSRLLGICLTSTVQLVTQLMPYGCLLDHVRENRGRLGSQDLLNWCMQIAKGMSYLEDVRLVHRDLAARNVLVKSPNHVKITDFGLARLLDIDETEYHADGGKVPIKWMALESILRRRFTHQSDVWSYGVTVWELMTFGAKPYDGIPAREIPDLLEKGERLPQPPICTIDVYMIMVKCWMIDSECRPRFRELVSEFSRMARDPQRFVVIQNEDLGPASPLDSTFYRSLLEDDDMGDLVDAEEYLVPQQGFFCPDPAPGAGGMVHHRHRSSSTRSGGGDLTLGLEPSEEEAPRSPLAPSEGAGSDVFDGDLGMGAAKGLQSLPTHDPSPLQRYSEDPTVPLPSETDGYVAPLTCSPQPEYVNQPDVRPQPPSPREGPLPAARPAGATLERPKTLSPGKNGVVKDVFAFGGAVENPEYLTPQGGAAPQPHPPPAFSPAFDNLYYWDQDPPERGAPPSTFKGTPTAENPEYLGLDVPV

One may read the viability as a read-out of living cells in per cent, often relative to untreated cells. What is called inhibition is the drop in the measured response relative to a control, in per cent. For `Cc1cc(OCC(O)CN2CCN(CCO)CC2)ccc1C(C)C` (stereo not given), the viability in assay [1] is 86.5%; in assay [3], 86.5% (inactive); in assay [4], 101% (inactive); in assay [5], 95.3% (inactive); in assay [6] (setting [9]), 84.8%; in assay [6] (setting [10]) it was 95.3%. For the same compound, in assay [2], the Her2 level is 96% (inactive). Also, the differential viability (reversal) in assay [6] (H69AR cells + 2 uM doxorubicin) was 10.5% (inactive). Besides, the inhibition was -2.21% (inactive) in assay [7] and -1.67% (inactive) in assay [8].

In the case of `CC(C)(C)n1ncc2c(=O)n(CC(=O)NCCc3ccccc3)cnc21`, the viability in assay [1] was 88%; in assay [3] it was 88% (inactive); in assay [4], 107% (inactive); in assay [5], 90.9% (inactive); in assay [6] (setting [9]), 95.8%; in assay [6] (setting [10]), 90.9%. The Her2 level in assay [2] is 108% (inactive). Moreover, the differential viability (reversal) in assay [6] (H69AR cells + 2 uM doxorubicin) was -4.92% (inactive). Moreover, the inhibition in assay [7] was 0.92% (inactive); in assay [8], -6.13% (inactive).

As for `Clc1ccccc1OCc1nn2c(-c3ccncc3)nnc2s1`, the viability in assay [1] is 114%; in assay [3], 114% (inactive); in assay [4], 78.6% (inactive); in assay [5], 98.2% (inactive); in assay [6] (setting [9]), 92.7%; in assay [6] (setting [10]), 98.2%. For the same compound, the Her2 level in assay [2] is 75.5% (inactive). The differential viability (reversal) in assay [6] (H69AR cells + 2 uM doxorubicin) is 5.55% (inactive). Besides, the inhibition is -5.95% (inactive) in assay [7] and 2.67% (inactive) in assay [8].

Take `CCOC(=O)N1CCC(N2C(=O)c3ccccc3C2Nc2ccc3c(C)cc(=O)oc3c2)CC1` (stereo not given): the viability in assay [1] was 76%; in assay [3], 76% (inactive); in assay [4], 115% (inactive); in assay [5], 83.4% (inactive); in assay [6] (setting [9]), 69.5%; in assay [6] (setting [10]), 83.4%. For the same compound, the Her2 level in assay [2] was 105% (inactive). For the same compound, in assay [6] (H69AR cells + 2 uM doxorubicin), the differential viability (reversal) is 13.9% (inactive). In addition, the figures for the inhibition in assay [7] and in assay [8] were -1.79% (inactive) and -2.67% (inactive), respectively.

`Cc1ccc(S(=O)(=O)N(CC(=O)N2CCC(C(N)=O)CC2)c2cccc(C(F)(F)F)c2)cc1`: the viability in assay [1] was 99.5%; in assay [3] it was 99.5% (inactive); in assay [4], 87.8% (inactive); in assay [5], 82.9% (inactive); in assay [6] (setting [9]), 89.4%; in assay [6] (setting [10]), 82.9%. The Her2 level in assay [2] was 120% (inactive). The differential viability (reversal) in assay [6] (H69AR cells + 2 uM doxorubicin) was -6.52% (inactive). The inhibition in assay [7] was -3.33% (inactive); in assay [8], 5% (inactive).

For the compound `C(=N\n1cnnc1)/c1cccnc1`, the viability in assay [1] is 87.5%; in assay [3], 87.5% (inactive); in assay [4] it was 105% (inactive); in assay [5], 98.6% (inactive); in assay [6] (setting [9]) it was 88.8%; in assay [6] (setting [10]), 98.6%. Also, the Her2 level in assay [2] is 107% (inactive). Also, the differential viability (reversal) in assay [6] (H69AR cells + 2 uM doxorubicin) is 9.86% (inactive). The inhibition in assay [7] was 4.34% (inactive); in assay [8], 0.36% (inactive).

As to `COc1cccc(N2CCN(CC(=O)Nc3nnc(-c4ccccc4)s3)CC2)c1`, the viability in assay [1] was 86%; in assay [3] it was 86% (inactive); in assay [4] it was 54.7% (inactive); in assay [5] it was 83.5% (inactive); in assay [6] (setting [9]) it was 103%; in assay [6] (setting [10]), 83.5%. The Her2 level in assay [2] was 86% (inactive). For the same compound, the differential viability (reversal) in assay [6] (H69AR cells + 2 uM doxorubicin) is -19.7% (inactive). The inhibition in assay [7] was -3.12% (inactive); in assay [8], -1.64% (inactive).

On to `O=C(CCC(=O)c1cccs1)NCc1ccccc1`, for which the viability was 102% in assay [1]; 102% (inactive) in assay [3]; 98.2% (inactive) in assay [4]; 97.8% (inactive) in assay [5]; 97.8% in assay [6] (setting [9]); 97.8% in assay [6] (setting [10]). Further, the Her2 level in assay [2] was 114% (inactive). Further, the differential viability (reversal) in assay [6] (H69AR cells + 2 uM doxorubicin) was -0.02% (inactive). For the same compound, the inhibition is -3.64% (inactive) in assay [7] and -2.22% (inactive) in assay [8].

`CCC(c1nnnn1CCOC)N(Cc1ccc(C)cc1)Cc1cc2cc(OC)ccc2[nH]c1=O` (stereo not given): the viability is 115% in assay [1]; 115% (inactive) in assay [3]; 71.9% (inactive) in assay [4]; 72.5% (inactive) in assay [5]; 64.7% in assay [6] (setting [9]); 72.5% in assay [6] (setting [10]). In addition, in assay [2], the Her2 level is 89% (inactive). Further, the differential viability (reversal) in assay [6] (H69AR cells + 2 uM doxorubicin) is 7.76% (inactive). Besides, the inhibition is -3.03% (inactive) in assay [7] and -1.77% (inactive) in assay [8].

On to `Cc1cc(Nc2ccc(N3CCC(C)CC3)cc2)n2ncnc2n1`, for which the viability in assay [1] was 100%; in assay [3] it was 100% (inactive); in assay [4], 101% (inactive); in assay [5] it was 77.6% (inactive); in assay [6] (setting [9]), 79%; in assay [6] (setting [10]), 77.6%. The Her2 level in assay [2] is 110% (inactive). For the same compound, the differential viability (reversal) in assay [6] (H69AR cells + 2 uM doxorubicin) was -1.35% (inactive). Moreover, the results for the inhibition in assay [7] and in assay [8] were 5.62% (inactive) and 3.02% (inactive), respectively.

Take `Cc1cccc(NC(=O)CSc2nnc(-c3cc(C)n(-c4ccccc4)c3C)o2)c1C`: the viability in assay [1] was 115%; in assay [3] it was 115% (inactive); in assay [4], 66.3% (inactive); in assay [5] it was 76.2% (inactive); in assay [6] (setting [9]), 80.2%; in assay [6] (setting [10]) it was 76.2%. Further, the Her2 level in assay [2] is 91% (inactive). In assay [6] (H69AR cells + 2 uM doxorubicin), the differential viability (reversal) is -3.98% (inactive). The inhibition was 0.26% (inactive) in assay [7] and -6.03% (inactive) in assay [8].

Take `CCN1CCN(c2c(Cl)cccc2NC(=O)c2ccco2)CC1`: the viability is 67.5% in assay [1]; 67.5% (inactive) in assay [3]; 98.1% (inactive) in assay [4]; 97.5% (inactive) in assay [5]; 90.1% in assay [6] (setting [9]); 97.5% in assay [6] (setting [10]). Moreover, the Her2 level in assay [2] was 88% (inactive). The differential viability (reversal) in assay [6] (H69AR cells + 2 uM doxorubicin) is 7.33% (inactive). Besides, the figures for the inhibition in assay [7] and in assay [8] were -3.33% (inactive) and -0.32% (inactive), respectively.

Regarding `CC(C)(CO)NC(=O)CCCOc1ccc(Cl)cc1Cl`, the viability was 97% in assay [1]; 97% (inactive) in assay [3]; 84.5% (inactive) in assay [4]; 98.1% (inactive) in assay [5]; 79.2% in assay [6] (setting [9]); 98.1% in assay [6] (setting [10]). Besides, the Her2 level in assay [2] was 104% (inactive). In addition, in assay [6] (H69AR cells + 2 uM doxorubicin), the differential viability (reversal) was 19% (inactive). Besides, the inhibition was -0.26% (inactive) in assay [7] and 0.17% (inactive) in assay [8].

For `NC(=O)c1c(NC(=O)CSc2nnc(-c3ccco3)n2-c2ccccc2)sc2c1CCC2`, the viability in assay [1] was 76%; in assay [3], 76% (inactive); in assay [4], 56.5% (inactive); in assay [5] it was 28.9% (active); in assay [6] (setting [9]), 66.8%; in assay [6] (setting [10]), 28.9%. The Her2 level in assay [2] was 68% (inactive). Further, in assay [6] (H69AR cells + 2 uM doxorubicin), the differential viability (reversal) was -37.9% (inactive). In addition, the inhibition was -4% (inactive) in assay [7] and 35.7% (active) in assay [8].
